Results reported in ChEMBL document CHEMBL1128718, “2-Substituted penems with amino acid-related side chains: synthesis and antibacterial activity of a new series of beta-lactam antibiotics” (1995).
In brackets after ≈: the same amount, converted by molar mass.

Experiments:
Type in all cases: functional
Enterococcus faecalis [1] = assay: In Vitro Anti Bacterial Activity (MIC90) against 90% of tested clinical Isolates of Enterococcus faecalis(47)
Procedure, shortened: (§1)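 Over 500 clinical isolates tested in total; the line gives the isolate count. MIC90 for aerobes by dilution in Mueller Hinton 2 medium, inoculum 10⁴ cells/mL, incubated 24 h at 37 °C.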

Aeromonas = assay: In Vitro Anti Bacterial Activity (MIC90) against 90% of tested clinical Isolates of Aeromonas species(21); procedure, shortened: as §1
Escherichia coli [2] = assay: In Vitro antibacterial activity against (Ec) Escherichia coli ATCC 25922
Procedure, shortened: (§2)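 Panel of standard ATCC strains plus modified strains: methicillin-resistant, hyperpermeable, β-lactamase-producing (TEM1, TEM2, SHV) and β-lactamase-lacking. MIC determined in Mueller Hinton 2 medium, inoculum 10⁴ cells/mL, incubated 24 h at 37 °C.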

Pseudomonas aeruginosa [3] = assay: In Vitro antibacterial activity against (Pa G242) hyperpermeable Pseudomonas aeruginosa strain; procedure, shortened: as §2
Escherichia coli [4] = assay: In Vitro antibacterial activity against (Ec L) Escherichia coli […] strain; procedure, shortened: as §2
Staphylococcus aureus [5] = assay: In Vitro Anti Bacterial Activity (MIC90) against 90% of tested clinical Isolates of Staphylococcus aureus MS (6); procedure, shortened: as §1
Klebsiella aerogenes = assay: In Vitro Anti Bacterial Activity (MIC90) against 90% of tested clinical Isolates of Enterobacter aerogenes(19); procedure, shortened: as §1
Enterococcus faecium = assay: In Vitro Anti Bacterial Activity (MIC90) against 90% of tested clinical Isolates of Enterococcus faecium(47); procedure, shortened: as §1
Streptococcus pneumoniae = assay: In Vitro Anti Bacterial Activity (MIC90) against 90% of tested clinical Isolates of Streptococcus pneumoniae (23)
Bacteroides fragilis = assay: In Vitro Anti Bacterial Activity (MIC90) against 90% of tested clinical Isolates of Bacteroides fragilis(15)
Procedure, shortened: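 Anaerobic clinical isolates. MIC90 by dilution in Wilkins-Chalgren agar, inoculum 10⁵ cells/mL, incubated 24–48 h at 37 °C.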

Pseudomonas aeruginosa [6] = assay: In Vitro antibacterial activity against (Pa) Pseudomonas aeruginosa ATCC 27853; procedure, shortened: as §2
[7] = test system: Acinetobacter calcoaceticus subsp. anitratus; assay: In Vitro Anti Bacterial Activity (MIC90) against 90% of tested clinical Isolates of Acinetobacter anitratus(20); procedure, shortened: as §1
Staphylococcus aureus [8] = assay: In vitro antibacterial activity against Sa(II) Staphylococcus aureus ATCC 25923; procedure, shortened: as §2
Moraxella catarrhalis = assay: In Vitro Anti Bacterial Activity (MIC90) against 90% of tested clinical Isolates of Branhamella catarrhalis(27)
Streptococcus pyogenes = assay: In Vitro Anti Bacterial Activity (MIC90) against 90% of tested clinical Isolates of Streptococcus pyogenes(31)
Staphylococcus aureus [9] = assay: In vitro antibacterial activity against Sa(I) Staphylococcus aureus ATCC 29213
Procedure, shortened: (§3)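 MIC was determined in Mueller Hinton 2 medium with an inoculum of 10⁴ cells/mL and incubation for 24 h at 37 °C. Strains: Sa(I) is S. aureus ATCC 29213; Sa MR(I) is a heterogeneous methicillin-resistant S. aureus; Sa MR(II) is a homogeneous methicillin-resistant S. aureus.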

[10] = test system: Stenotrophomonas maltophilia; assay: In Vitro Anti Bacterial Activity (MIC90) against 90% of tested clinical Isolates of Xanthomonas maltophilia(9); procedure, shortened: as §1
Listeria monocytogenes = assay: In Vitro Anti Bacterial Activity (MIC90) against 90% of tested clinical Isolates of Listeria monocytogenes (20); procedure, shortened: as §1
Citrobacter freundii = assay: In Vitro Anti Bacterial Activity (MIC90) against 90% of tested clinical Isolates of Citrobacter freundii(20); procedure, shortened: as §1
Yersinia sp. = assay: In Vitro Anti Bacterial Activity (MIC90) against 90% of tested clinical Isolates of Yersinia species(20); conditions: Yersinia sp. (in: enterobacteria)
Enterococcus faecalis [11] = assay: In Vitro antibacterial activity against (Ef) Enterococcus faecalis ATCC 29212; procedure, shortened: as §2
Haemophilus influenzae = assay: In Vitro Anti Bacterial Activity (MIC90) against 90% of tested clinical Isolates of Haemophilus Influenzae(21)
Procedure, shortened: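 Clinical isolates. MIC90 in Haemophilus Test Medium Base plus Haemophilus Test Medium Supplement, inoculum 10⁴ cells/mL, incubated 24–48 h at 37 °C.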

Escherichia coli [12] = assay: In Vitro Anti Bacterial Activity (MIC90) against 90% of tested clinical Isolates of Escherichia coli; procedure, shortened: as §1
Escherichia coli [13] = assay: In Vitro antibacterial activity against (Ec TEM1) Escherichia coli […] strain; procedure, shortened: as §2
Staphylococcus aureus [14] = assay: In vitro antibacterial activity against Sa MR(II) homogeneous methicillin resistant Staphylococcus aureus; procedure, shortened: as §3
Pseudomonas aeruginosa [15] = assay: In Vitro antibacterial activity against (Pa) hyperpermeable Pseudomonas aeruginosa […] strain; procedure, shortened: as §2
Escherichia coli [16] = assay: In Vitro antibacterial activity against (Ec TEM2) Escherichia coli […] strain; procedure, shortened: as §2
Klebsiella pneumoniae = assay: In Vitro Anti Bacterial Activity (MIC90) against 90% of tested clinical Isolates of Klebsiella pneumoniae(20); procedure, shortened: as §1
Staphylococcus aureus [17] = assay: In Vitro Anti Bacterial Activity (MIC90) against 90% of tested clinical Isolates of Staphylococcus aureus MV (20)
Streptococcus agalactiae = assay: In Vitro Anti Bacterial Activity (MIC90) against 90% of tested clinical Isolates of Streptococcus agalactiaeB(21)
Pseudomonas aeruginosa [18] = assay: In Vitro Anti Bacterial Activity (MIC90) against 90% of tested clinical Isolates of Pseudomonas aeruginosa(11); procedure, shortened: as §1
Escherichia coli [19] = assay: In Vitro antibacterial activity against (Ec DC2) hyperpermeable Escherichia coli strain; procedure, shortened: as §2
[20] = test system: Staphylococcus epidermidis; assay: In Vitro Anti Bacterial Activity (MIC90) against 90% of tested clinical Isolates of Staphylococcus epidermidis (13); procedure, shortened: as §1
Escherichia coli [21] = assay: In Vitro antibacterial activity against (Ec SHV) Escherichia coli […] strain; procedure, shortened: as §2
Clostridium perfringens = assay: In Vitro Anti Bacterial Activity (MIC90) against 90% of tested clinical Isolates of Clostridium perfringens(27)
Procedure, shortened: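 MIC90 over clinical isolates of this anaerobic species, taken from the MIC distribution. Anaerobes were tested on Wilkins-Chalgren agar with an inoculum of 10⁵ cells/mL and incubated 24–48 h at 37 °C.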

Staphylococcus aureus [22] = assay: In vitro antibacterial activity against Sa MR(I) heterogeneous methicillin resistant Staphylococcus aureus; procedure, shortened: as §3
Morganella morganii = assay: In Vitro Anti Bacterial Activity (MIC90) against 90% of tested clinical Isolates of Morganella morganii(10); procedure, shortened: as §1
Providencia rettgeri = assay: In Vitro Anti Bacterial Activity (MIC90) against 90% of tested clinical Isolates of Providencia rettgeri(10); procedure, shortened: as §1
Providencia stuartii = assay: In Vitro Anti Bacterial Activity (MIC90) against 90% of tested clinical Isolates of Providencia stuartii(10); procedure, shortened: as §1
Proteus mirabilis = assay: In Vitro Anti Bacterial Activity (MIC90) against 90% of tested clinical Isolates of Proteus mirabilis(16); procedure, shortened: as §1
Proteus vulgaris = assay: In Vitro Anti Bacterial Activity (MIC90) against 90% of tested clinical Isolates of Proteus vulgaris(10); procedure, shortened: as §1

SMILES: C[C@@H](O)[C@H]1C(=O)N2C(C(=O)O)=C(CN3CCC[C@@H]3C(N)=O)S[C@H]12
- MIC90 (Enterococcus faecalis [1]): 32 µg/mL (≈ 93.7 µM)
- MIC90 (Aeromonas): 0.25 µg/mL (≈ 0.732 µM)
- MIC (Escherichia coli [2]): 1 µg/mL (≈ 2.93 µM)
- MIC (Pseudomonas aeruginosa [3]): 1 µg/mL (≈ 2.93 µM)
- MIC (Escherichia coli [4]): 1 µg/mL (≈ 2.93 µM)
- MIC90 (Staphylococcus aureus [5]): 0.06 µg/mL (≈ 0.176 µM)
- MIC90 (Klebsiella aerogenes): 16 µg/mL (≈ 46.9 µM)
- MIC90 (Enterococcus faecium): > 64 µg/mL
- MIC90 (Streptococcus pneumoniae): 0.5 µg/mL (≈ 1.46 µM)
- MIC90 (Bacteroides fragilis): 16 µg/mL (≈ 46.9 µM)
- MIC (Pseudomonas aeruginosa [6]): 32 µg/mL (≈ 93.7 µM)
- MIC90 [7]: 32 µg/mL (≈ 93.7 µM)
- MIC (Staphylococcus aureus [8]): 0.015 µg/mL (≈ 0.0439 µM)
- MIC90 (Moraxella catarrhalis): 2 µg/mL (≈ 5.86 µM)
- MIC90 (Streptococcus pyogenes): 0.5 µg/mL (≈ 1.46 µM)
- MIC (Staphylococcus aureus [9]): 0.06 µg/mL (≈ 0.176 µM)
- MIC90 [10]: > 64 µg/mL
- MIC90 (Listeria monocytogenes): 2 µg/mL (≈ 5.86 µM)
- MIC90 (Citrobacter freundii): 1 µg/mL (≈ 2.93 µM)
- MIC90 (Yersinia sp.): 1 µg/mL (≈ 2.93 µM)
- MIC (Enterococcus faecalis [11]): 16 µg/mL (≈ 46.9 µM)
- MIC90 (Haemophilus influenzae): 2 µg/mL (≈ 5.86 µM)
- MIC90 (Escherichia coli [12]): 1 µg/mL (≈ 2.93 µM)
- MIC (Escherichia coli [13]): 1 µg/mL (≈ 2.93 µM)
- MIC (Staphylococcus aureus [14]): 4 µg/mL (≈ 11.7 µM)
- MIC (Pseudomonas aeruginosa [15]): 0.25 µg/mL (≈ 0.732 µM)
- MIC (Escherichia coli [16]): 1 µg/mL (≈ 2.93 µM)
- MIC90 (Klebsiella pneumoniae): 1 µg/mL (≈ 2.93 µM)
- MIC90 (Staphylococcus aureus [17]): 8 µg/mL (≈ 23.4 µM)
- MIC90 (Streptococcus agalactiae): 0.12 µg/mL (≈ 0.352 µM)
- MIC90 (Pseudomonas aeruginosa [18]): > 64 µg/mL
- MIC (Escherichia coli [19]): 0.5 µg/mL (≈ 1.46 µM)
- MIC90 [20]: 0.12 µg/mL (≈ 0.352 µM)
- MIC (Escherichia coli [21]): 1 µg/mL (≈ 2.93 µM)
- MIC90 (Clostridium perfringens): 1 µg/mL (≈ 2.93 µM)
- MIC (Staphylococcus aureus [22]): 0.12 µg/mL (≈ 0.352 µM)

SMILES: C[C@@H](O)[C@H]1C(=O)N2C(C(=O)O)=C(CN(C)CC(N)=O)S[C@H]12
- MIC90 (Enterococcus faecalis [1]): 8 µg/mL (≈ 25.4 µM)
- MIC90 (Aeromonas): 1 µg/mL (≈ 3.17 µM)
- MIC (Escherichia coli [2]): 0.25 µg/mL (≈ 0.793 µM)
- MIC (Pseudomonas aeruginosa [3]): 4 µg/mL (≈ 12.7 µM)
- MIC (Escherichia coli [4]): 0.25 µg/mL (≈ 0.793 µM)
- MIC90 (Staphylococcus aureus [5]): 0.0075 µg/mL (≈ 0.0238 µM)
- MIC90 (Klebsiella aerogenes): 8 µg/mL (≈ 25.4 µM)
- MIC90 (Enterococcus faecium): > 64 µg/mL
- MIC90 (Streptococcus pneumoniae): 0.06 µg/mL (≈ 0.19 µM)
- MIC90 (Bacteroides fragilis): 2 µg/mL (≈ 6.34 µM)
- MIC (Pseudomonas aeruginosa [6]): > 64 µg/mL
- MIC90 [7]: 16 µg/mL (≈ 50.7 µM)
- MIC (Staphylococcus aureus [8]): 0.015 µg/mL (≈ 0.0476 µM)
- MIC90 (Moraxella catarrhalis): 0.25 µg/mL (≈ 0.793 µM)
- MIC90 (Streptococcus pyogenes): 0.06 µg/mL (≈ 0.19 µM)
- MIC (Staphylococcus aureus [9]): 0.06 µg/mL (≈ 0.19 µM)
- MIC90 (Morganella morganii): 2 µg/mL (≈ 6.34 µM)
- MIC90 [10]: > 64 µg/mL
- MIC90 (Listeria monocytogenes): 0.5 µg/mL (≈ 1.59 µM)
- MIC90 (Citrobacter freundii): 1 µg/mL (≈ 3.17 µM)
- MIC90 (Yersinia sp.): 0.5 µg/mL (≈ 1.59 µM)
- MIC (Enterococcus faecalis [11]): 4 µg/mL (≈ 12.7 µM)
- MIC90 (Haemophilus influenzae): 2 µg/mL (≈ 6.34 µM)
- MIC90 (Providencia rettgeri): 2 µg/mL (≈ 6.34 µM)
- MIC90 (Escherichia coli [12]): 0.25 µg/mL (≈ 0.793 µM)
- MIC (Escherichia coli [13]): 0.25 µg/mL (≈ 0.793 µM)
- MIC (Staphylococcus aureus [14]): 1 µg/mL (≈ 3.17 µM)
- MIC (Pseudomonas aeruginosa [15]): 0.5 µg/mL (≈ 1.59 µM)
- MIC (Escherichia coli [16]): 0.5 µg/mL (≈ 1.59 µM)
- MIC90 (Klebsiella pneumoniae): 0.5 µg/mL (≈ 1.59 µM)
- MIC90 (Staphylococcus aureus [17]): 4 µg/mL (≈ 12.7 µM)
- MIC90 (Streptococcus agalactiae): 0.06 µg/mL (≈ 0.19 µM)
- MIC90 (Providencia stuartii): 2 µg/mL (≈ 6.34 µM)
- MIC90 (Proteus mirabilis): 1 µg/mL (≈ 3.17 µM)
- MIC90 (Pseudomonas aeruginosa [18]): > 64 µg/mL
- MIC (Escherichia coli [19]): 0.25 µg/mL (≈ 0.793 µM)
- MIC90 [20]: 0.015 µg/mL (≈ 0.0476 µM)
- MIC (Escherichia coli [21]): 0.5 µg/mL (≈ 1.59 µM)
- MIC90 (Clostridium perfringens): 0.5 µg/mL (≈ 1.59 µM)
- MIC90 (Proteus vulgaris): 2 µg/mL (≈ 6.34 µM)
- MIC (Staphylococcus aureus [22]): 0.06 µg/mL (≈ 0.19 µM)
